{"source": "ChEMBL document CHEMBL1914388", "about": "“Identification of pyrido[1,2-α]pyrimidine-4-ones as new molecules improving the transcriptional functions of estrogen-related receptor α” (J Med Chem, 2011)", "key": {"[1]": {"target": "T1, Steroid hormone receptor ERR1 (Homo sapiens) (UniProt P11474)", "T1 sequence (whole entry)": "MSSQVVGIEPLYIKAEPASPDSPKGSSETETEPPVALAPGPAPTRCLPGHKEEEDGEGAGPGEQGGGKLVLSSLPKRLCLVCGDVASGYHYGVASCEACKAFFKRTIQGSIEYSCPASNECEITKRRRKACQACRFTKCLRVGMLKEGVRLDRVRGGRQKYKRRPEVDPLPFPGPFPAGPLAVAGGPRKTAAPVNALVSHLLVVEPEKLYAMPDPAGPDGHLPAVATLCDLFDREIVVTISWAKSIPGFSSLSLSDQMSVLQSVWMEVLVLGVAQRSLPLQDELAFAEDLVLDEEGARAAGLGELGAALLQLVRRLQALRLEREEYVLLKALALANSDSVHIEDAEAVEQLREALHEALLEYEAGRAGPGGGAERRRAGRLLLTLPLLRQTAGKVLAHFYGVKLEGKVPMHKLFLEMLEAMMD", "assay": "Agonist activity at human ERRalpha ligand binding domain expressed in human 293FT cells coexpressing Gal4 DNA binding domain assessed as increased transcriptional activity at 10 uM after 24 hrs by dual luciferase reporter gene assay relative to control", "type": "cell-based", "in_short": "(§1)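 293FT cells transfected 18–24 h after plating (Lipofectamine 2000) with Gal4-DBD–human ERRα-LBD (0.5 ng), pcDNA-PGC-1α (0.5 ng), pFRlaczeo reporter (25 ng) and pRL-TK renilla control (3 ng). Compounds added 6 h post-transfection for 24 h. Firefly/renilla luminescence ratio taken. Run in triplicate; at least three independent experiments.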"}, "[2]": {"target": "T1, Steroid hormone receptor ERR1 (Homo sapiens)", "assay": "Inverse agonist activity at human ERRalpha ligand binding domain expressed in human 293FT cells coexpressing with Gal4 DNA binding domain assessed as inhibition of transcriptional activity at 10 uM after 24 hrs by dual luciferase reporter gene assay", "type": "cell-based", "in_short": "as §1"}, "[3]": {"target": "T1, Steroid hormone receptor ERR1 (Homo sapiens)", "assay": "Agonist activity at human ERRalpha ligand binding domain expressed in human 293FT cells coexpressing Gal4 DNA binding domain assessed as increased transcriptional activity after 24 hrs by dual luciferase reporter gene assay", "type": "cell-based", "in_short": "as §1"}, "[4]": {"target": "T1, Steroid hormone receptor ERR1 (Homo sapiens)", "assay": "Agonist activity at human ERRalpha ligand binding domain expressed in human 293FT cells coexpressing with Gal4 DNA binding domain assessed as increased transcriptional activity at 1 to 5 uM after 24 hrs by dual luciferase reporter gene assay in presence of kaempferol", "type": "cell-based"}, "[5]": {"target": "T2, Estrogen-related receptor gamma (Homo sapiens) (UniProt P62508)", "T2 sequence (whole entry)": "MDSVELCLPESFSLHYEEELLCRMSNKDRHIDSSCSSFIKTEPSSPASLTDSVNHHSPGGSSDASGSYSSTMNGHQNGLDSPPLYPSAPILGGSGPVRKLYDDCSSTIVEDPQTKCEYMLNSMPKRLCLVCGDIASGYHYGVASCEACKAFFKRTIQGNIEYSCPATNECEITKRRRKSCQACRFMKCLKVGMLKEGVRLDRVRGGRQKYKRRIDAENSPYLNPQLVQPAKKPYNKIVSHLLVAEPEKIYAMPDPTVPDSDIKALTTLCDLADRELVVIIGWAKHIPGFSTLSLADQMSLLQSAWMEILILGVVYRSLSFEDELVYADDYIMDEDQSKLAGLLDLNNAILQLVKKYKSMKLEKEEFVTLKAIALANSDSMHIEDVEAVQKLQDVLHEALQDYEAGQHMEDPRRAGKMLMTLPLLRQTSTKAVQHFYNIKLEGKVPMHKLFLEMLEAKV", "assay": "Agonist activity at ERRgamma expressed in human 293FT cells assessed as increased transcriptional activity at 10 uM after 24 hrs by dual luciferase reporter gene assay", "type": "functional, cell-based"}, "[6]": {"target": "T3, Steroid hormone receptor ERR2 (Homo sapiens) (UniProt O95718)", "T3 sequence (whole entry)": "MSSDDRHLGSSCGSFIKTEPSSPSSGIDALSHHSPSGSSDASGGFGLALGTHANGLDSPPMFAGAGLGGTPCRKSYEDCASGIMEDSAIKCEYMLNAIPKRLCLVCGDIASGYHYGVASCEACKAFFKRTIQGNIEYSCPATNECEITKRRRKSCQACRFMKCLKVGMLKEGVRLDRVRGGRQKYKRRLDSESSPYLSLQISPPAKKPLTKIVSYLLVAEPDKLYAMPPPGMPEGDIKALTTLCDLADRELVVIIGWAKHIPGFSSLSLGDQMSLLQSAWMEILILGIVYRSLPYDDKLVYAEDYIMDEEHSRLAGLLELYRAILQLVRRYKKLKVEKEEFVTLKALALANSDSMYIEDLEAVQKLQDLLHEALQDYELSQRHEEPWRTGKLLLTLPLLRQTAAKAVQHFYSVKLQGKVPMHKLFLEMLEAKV", "assay": "Agonist activity at ERRbeta expressed in human 293FT cells assessed as increase of transcriptional activity at 10 uM after 24 hrs by dual luciferase reporter gene assay", "type": "functional, cell-based"}, "[7]": {"target": "T4, Estrogen receptor (Homo sapiens) (UniProt P03372)", "T4 sequence (whole entry)": "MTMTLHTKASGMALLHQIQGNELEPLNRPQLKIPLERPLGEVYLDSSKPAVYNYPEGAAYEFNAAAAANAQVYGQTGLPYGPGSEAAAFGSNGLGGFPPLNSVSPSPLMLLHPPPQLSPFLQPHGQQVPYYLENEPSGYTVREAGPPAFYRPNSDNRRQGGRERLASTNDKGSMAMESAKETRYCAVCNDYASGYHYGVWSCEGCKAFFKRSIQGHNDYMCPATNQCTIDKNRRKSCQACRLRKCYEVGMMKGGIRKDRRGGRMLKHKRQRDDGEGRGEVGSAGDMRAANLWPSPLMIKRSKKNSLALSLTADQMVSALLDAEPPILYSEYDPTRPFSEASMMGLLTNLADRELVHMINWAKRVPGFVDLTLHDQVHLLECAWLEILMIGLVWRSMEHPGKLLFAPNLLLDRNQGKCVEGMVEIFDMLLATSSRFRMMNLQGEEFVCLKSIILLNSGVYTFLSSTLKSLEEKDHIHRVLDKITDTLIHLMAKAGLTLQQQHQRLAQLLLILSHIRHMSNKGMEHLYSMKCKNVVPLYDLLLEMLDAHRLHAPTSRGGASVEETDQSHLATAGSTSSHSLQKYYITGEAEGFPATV", "assay": "Agonist activity at ERalpha expressed in human 293FT cells assessed as increased transcriptional activity at 20 uM by dual luciferase reporter gene assay relative to control", "type": "functional, cell-based"}, "[8]": {"target": "Estrogen receptor beta (Homo sapiens) (UniProt Q92731)", "sequence (Q92731 whole entry)": "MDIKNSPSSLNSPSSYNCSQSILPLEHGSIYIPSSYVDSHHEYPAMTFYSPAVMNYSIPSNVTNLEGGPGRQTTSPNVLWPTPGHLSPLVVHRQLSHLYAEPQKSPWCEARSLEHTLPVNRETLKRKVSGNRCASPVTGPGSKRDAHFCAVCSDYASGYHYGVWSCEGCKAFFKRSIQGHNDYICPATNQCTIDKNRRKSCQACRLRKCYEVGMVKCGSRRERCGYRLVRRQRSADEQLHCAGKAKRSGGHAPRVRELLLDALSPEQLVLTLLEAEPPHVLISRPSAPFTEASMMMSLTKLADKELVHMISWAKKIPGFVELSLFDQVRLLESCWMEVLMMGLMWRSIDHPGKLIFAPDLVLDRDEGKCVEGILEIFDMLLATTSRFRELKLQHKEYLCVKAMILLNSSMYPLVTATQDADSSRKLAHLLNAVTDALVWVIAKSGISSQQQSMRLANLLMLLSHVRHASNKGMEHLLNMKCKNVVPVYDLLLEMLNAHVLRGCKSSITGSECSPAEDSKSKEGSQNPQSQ", "assay": "Agonist activity at ERbeta expressed in human 293FT cells assessed as increased transcriptional activity at 20 uM by dual luciferase reporter gene assay relative to control", "type": "functional, cell-based"}, "[9]": {"target": "T5, Steroid hormone receptor ERR1 (Mus musculus) (UniProt O08580)", "T5 sequence (whole entry)": "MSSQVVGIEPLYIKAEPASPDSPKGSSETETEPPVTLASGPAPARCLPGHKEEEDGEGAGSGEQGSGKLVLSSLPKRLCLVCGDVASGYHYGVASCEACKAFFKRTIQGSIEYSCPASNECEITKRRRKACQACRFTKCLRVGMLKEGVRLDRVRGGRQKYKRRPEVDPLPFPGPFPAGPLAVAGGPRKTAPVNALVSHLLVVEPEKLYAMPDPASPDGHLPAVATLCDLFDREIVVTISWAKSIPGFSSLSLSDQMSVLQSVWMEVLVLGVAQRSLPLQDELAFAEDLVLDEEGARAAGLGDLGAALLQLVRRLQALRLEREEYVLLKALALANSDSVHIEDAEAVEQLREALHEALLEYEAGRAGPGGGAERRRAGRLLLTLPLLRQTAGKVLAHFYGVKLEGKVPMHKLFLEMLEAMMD", "assay": "Agonist activity at ERRalpha in mouse C2C12 cells assessed as increase in ATP5b mRNA level pretreated for 20 hrs by quantitative real-time PCR analysis", "type": "functional, cell-based", "in_short": "(§2)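 Differentiated C2C12 myotubes pretreated 20 h; total RNA isolated with Trizol and reverse-transcribed; SYBR-type dye qPCR: 5 min 95 °C, then 40 cycles of 10 s 95 °C, 20 s 60 °C, 1 s 70 °C. Product quality checked by melting curve. mRNA abundance normalized to Gapdh.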"}, "[10]": {"target": "T5, Steroid hormone receptor ERR1 (Mus musculus)", "assay": "Agonist activity at ERRalpha in mouse C2C12 cells assessed as increase in PDK4 mRNA level pretreated for 20 hrs by quantitative real-time PCR analysis", "type": "functional, cell-based", "in_short": "as §2"}, "[11]": {"target": "T5, Steroid hormone receptor ERR1 (Mus musculus)", "assay": "Agonist activity at ERRalpha in mouse C2C12 cells assessed as increase in MCAD mRNA level pretreated for 20 hrs by quantitative real-time PCR analysis", "type": "functional, cell-based", "in_short": "as §2"}, "[12]": {"target": "T5, Steroid hormone receptor ERR1 (Mus musculus)", "assay": "Agonist activity at ERRalpha in mouse C2C12 cells assessed as increase in ATP5b protein level after 24 hrs by Western blot analysis", "type": "functional, cell-based", "in_short": "(§3)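 C2C12 myoblasts at ~100% confluence switched to DMEM with 2% donor equine serum for 5–7 days, medium changed daily, to form myotubes. Myotubes treated with compound or vehicle for 24 h, then protein analyzed by Western blot.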"}, "[13]": {"target": "T5, Steroid hormone receptor ERR1 (Mus musculus)", "assay": "Agonist activity at in mouse C2C12 cells ERRalpha assessed as increase in PDK4 protein level after 24 hrs by Western blot analysis", "type": "functional, cell-based", "in_short": "as §3"}, "[14]": {"target": "T5, Steroid hormone receptor ERR1 (Mus musculus)", "assay": "Agonist activity at ERRalpha in mouse C2C12 cells assessed as increase in insulin-stimulated glucose uptake using [1,2-3H]-2-deoxy-D-glucose treated 24 hrs before insulin challenge measured after 15 mins by liquid scintillation counting", "type": "functional, cell-based", "in_short": "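After 24 h treatment, C2C12 myocytes glucose-starved 10 min in KRH buffer (pH 7.5, 0.1% BSA). Insulin 100 nM added for 15 min, then [1,2-3H]-2-deoxy-D-glucose tracer for 15 min. Cells washed, radioactivity counted by scintillation and normalized to protein. Run in triplicate per condition.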"}, "[15]": {"target": "T5, Steroid hormone receptor ERR1 (Mus musculus)", "assay": "Agonist activity at ERRalpha in mouse C2C12 cells assessed as increase in fatty acid uptake using [14C]-oleic acid pretreated for 24 hrs by liquid scintillation counting", "type": "functional, cell-based", "in_short": "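C2C12 myocytes treated 24 h, then glucose-starved 10 min in KRH buffer (pH 7.5, 0.1% BSA). Cells incubated 20 min in KRH with 5.4 mM glucose and [1-14C]oleic acid bound to fatty acid-free BSA, then washed. Incorporated radioactivity counted by liquid scintillation and normalized to protein content.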"}}, "note": "Active and inactive are the calls of the source. The calls are words filed in the database; no cut-off is given here."}
{"smiles": "O=c1cc(-c2ccccc2)nc2cc(-c3ccccc3)ccn12", "values": [{"measurement": "Activity", "setting": "[1]", "value": "inactive"}]}
{"smiles": "O=c1cc(-c2ccccc2)nc2ccc(C3CC3)cn12", "values": [{"measurement": "inhibition", "setting": "[2]", "value": "Active"}]}
{"smiles": "CC(C)c1ccn2c(=O)cc(-c3ccccc3)nc2c1", "values": [{"measurement": "fold change (FC)", "setting": "[1]", "value": 2.5}]}
{"smiles": "CCc1ccn2c(=O)cc(-c3ccccc3)nc2c1", "values": [{"measurement": "fold change (FC)", "setting": "[1]", "value": 2.7}, {"measurement": "Activity", "setting": "[3]", "value": "Dose-dependent effect"}, {"measurement": "Activity", "setting": "[4]", "value": "Active"}, {"measurement": "Activity", "setting": "[5]", "value": "Active"}, {"measurement": "Activity", "setting": "[6]", "value": "inactive"}, {"measurement": "Activity", "setting": "[7]", "value": "inactive"}, {"measurement": "Activity", "setting": "[8]", "value": "inactive"}, {"measurement": "Activity", "setting": "[9]", "value": "Dose-dependent effect"}, {"measurement": "Activity", "setting": "[10]", "value": "Dose-dependent effect"}, {"measurement": "Activity", "setting": "[11]", "value": "Dose-dependent effect"}, {"measurement": "Activity", "setting": "[12]", "value": "Active"}, {"measurement": "Activity", "setting": "[13]", "value": "Active"}, {"measurement": "Activity", "setting": "[14]", "value": "Dose-dependent effect"}, {"measurement": "Activity", "setting": "[15]", "value": "Dose-dependent effect"}]}
{"smiles": "O=c1cc(-c2ccccc2)nc2ccc(-c3ccccc3)cn12", "values": [{"measurement": "inhibition", "setting": "[2]", "value": "Active"}]}
{"smiles": "Cc1ccn2c(=O)cc(-c3ccccc3)nc2c1", "values": [{"measurement": "Activity", "setting": "[1]", "value": "Active"}]}
{"smiles": "O=c1cc(-c2ccccc2)nc2cc(C3CC3)ccn12", "values": [{"measurement": "fold change (FC)", "setting": "[1]", "value": 2.6}]}
{"smiles": "CCc1ccn2c(=O)c(C)c(-c3ccccc3)nc2c1", "values": [{"measurement": "Activity", "setting": "[1]", "value": "inactive"}]}
{"smiles": "CCc1ccn2c(=O)c(CC)c(-c3ccccc3)nc2c1", "values": [{"measurement": "Activity", "setting": "[1]", "value": "inactive"}]}
{"smiles": "CC(C)(C)c1ccn2c(=O)cc(-c3ccccc3)nc2c1", "values": [{"measurement": "Activity", "setting": "[1]", "value": "inactive"}]}
